Assay results as given in paper PMC3596460 (Nuclear medicine and biology, 2013).
Like-named read-outs stand apart in the source and are kept apart here.

Legend:
[1] = target: T1, human norepinephrine transporter (hNET) (Homo sapiens, UniProt P23975); test: Saturation transport kinetics assays with intact C6-hNET cells; format: cell-based; settings: for Vmax / Km: intact C6-hNET cells, 5 min, 37 °C, mean ± SD, n = 4 or 5
[2] = target: T1, human norepinephrine transporter (hNET); test: Competitive inhibition of [^3H]mazindol binding to C6-hNET cell membranes
Procedure, shortened: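 Rat C6 glioma cells stably expressing human NET were Dounce-homogenized, and membranes were pelleted at 100,000 × g and resuspended in 50 mM Tris, 120 mM NaCl, 5 mM KCl, pH 7.4. Each assay used 70–100 μg protein. Radioligand was [3H]mazindol, with desipramine defining nonspecific binding. Ten inhibitor concentrations were run in quadruplicate and normalized to % specific binding. A one-site competition fit gave IC50, converted to Ki by Cheng-Prusoff using the mean saturation KD.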

[3] = earlier studies, reference not given; cited from earlier work
[4] = system: norepinephrine transporter (NET); settings: isolated rat heart, cited from earlier work
[5] = system: norepinephrine transporter (NET); test: NET transport kinetics / neuronal uptake in isolated perfused rat hearts; settings: isolated rat heart, ratio of Vmax and Km estimates
[6] = target: T1, human norepinephrine transporter (hNET); test: Saturation binding assays with [^3H]mazindol and C6-hNET membranes; settings: C6-hNET cell membranes, n = 4
Procedure, shortened: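 The membranes were C6-hNET cell membranes, 100,000 × g pellets in 50 mM Tris/120 mM NaCl/5 mM KCl, pH 7.4, from different batches. Protein was measured by Lowry with BSA standards. Eight [3H]mazindol concentrations (0.25–25 nM) were tested, with specific binding in triplicate at each. A one-site binding nonlinear fit gave KD (nM) and Bmax (fmol/mg protein).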

[7] = [^3H]mazindol, homogenized C6-hNET cell membranes, Cheng-Prusoff, mean ± SD, n = 4 or 5

T1 sequence (P23975 whole entry): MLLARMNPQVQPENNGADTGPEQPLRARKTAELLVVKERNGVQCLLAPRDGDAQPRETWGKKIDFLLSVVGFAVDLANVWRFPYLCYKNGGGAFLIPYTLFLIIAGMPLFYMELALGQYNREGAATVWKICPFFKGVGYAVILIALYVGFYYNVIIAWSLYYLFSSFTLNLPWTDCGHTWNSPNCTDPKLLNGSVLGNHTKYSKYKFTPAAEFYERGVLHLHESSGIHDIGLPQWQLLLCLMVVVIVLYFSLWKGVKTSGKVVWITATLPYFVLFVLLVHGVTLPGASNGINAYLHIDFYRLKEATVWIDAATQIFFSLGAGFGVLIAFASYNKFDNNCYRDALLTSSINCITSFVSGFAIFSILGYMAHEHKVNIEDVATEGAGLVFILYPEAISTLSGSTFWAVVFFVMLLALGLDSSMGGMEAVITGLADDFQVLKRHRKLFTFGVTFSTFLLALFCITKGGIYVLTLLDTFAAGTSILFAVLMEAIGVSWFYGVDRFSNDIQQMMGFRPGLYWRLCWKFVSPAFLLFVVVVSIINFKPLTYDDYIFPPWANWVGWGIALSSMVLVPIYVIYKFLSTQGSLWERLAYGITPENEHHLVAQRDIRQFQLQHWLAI

## N=[11C](N)NCCc1cccc(O)c1 [MHPG, [^11C]meta-hydroxyphenethylguanidine]
[1]; C6-hNET cells, comparator PHPG
  Vmax relative to PHPG: 2.4 times higher
[1]
  Vmax: 7.83 ± 1.73 pmol/min/mg protein

## CNC[C@H](O)c1ccc(O)c(O)c1 [EPI, [^11C]-(−)-epinephrine]
[1]; C6-hNET cells, comparator NE
  Km increase relative to NE: 11 fold
[2]
  Ki: 68.4 ± 7.6 µM
[3]
  log P: −1.30

## N=[11C](N)NCCc1ccc(O)cc1 [PHPG, [^11C]para-hydroxyphenethylguanidine]
[1]
  Vmax: 3.31 ± 0.40 pmol/min/mg protein

## NC[C@H](O)c1ccc(O)c(O)c1 [NE, [^3H]-(−)-norepinephrine]
[4]; ref Iversen [14]
  Km: 0.27 µM
  Vmax: 1.18 ± 0.12 nmol/min/g wet

## N=C(N)NCc1cccc([131I])c1 [MIBG, [^131I]metaiodobenzylguanidine]
[4]; ref DeGrado et al. [15]
  Vmax: 0.23 nmol/min/g wet
[5]; ref DeGrado et al. [15]
  Vmax/Km ratio: 4.4 ml/min/g wet

## N=C(N)NCCc1cccc(O)c1 [MHPG, [^11C]meta-hydroxyphenethylguanidine]
[1]
  Km: 0.73 ± 0.2 µM
[2]; [7]
  Ki: 4.9 ± 0.5 µM

## NC(N)=NCc1cccc([76Br])c1 [MBBG, [^76Br]-meta-bromobenzylguanidine]
[4]; ref Raffel et al. [16]
  Vmax: 0.33 ± 0.10 nmol/min/g wet
[5]; ref Raffel et al. [16]
  Vmax/Km ratio: 3.0 ± 1.2 ml/min/g wet

## [^3H]dopamine [DA]
[1]
  Km: 0.24 ± 0.04 µM
  Vmax: 2.91 ± 0.47 pmol/min/mg protein
[4]; ref Hellmann et al. [11]
  Km: 0.69 µM
  Vmax: 1.45 nmol/min/g wet
[5]; ref Hellmann et al. [11]
  Vmax/Km ratio: 2.10 ml/min/g wet

## N=[11C](N)NCC(O)c1cccc(O)c1 (single isomer, unassigned; (-)) [GMO, (−)-N-[^11C]guanyl-meta-octopamine]
[1]; C6-hNET cells, comparator MHPG
  Km increase relative to MHPG: 6 fold
  Vmax decrease relative to MHPG: 30%
  Vmax/Km ratio slower than for MHPG: ~ 9 times slower
[1]
  Vmax: 5.57 ± 0.30 pmol/min/mg protein

## N=C(N)NCCc1ccc(O)cc1 [PHPG, [^11C]para-hydroxyphenethylguanidine]
[1]
  Km: 0.52 ± 0.06 µM
[2]; [7]
  Ki: 1.9 ± 0.2 µM

## [^11C]-(−)-meta- hydroxyephedrine
[1]
  Km: 0.48 ± 0.08 µM
  Vmax: 5.43 ± 0.71 pmol/min/mg protein
[2]; [7]
  Ki: 43.2 ± 1.8 µM
[3]
  log P: 0.3

## OC1(c2ccc(Cl)cc2)c2ccccc2C2=NCCN21 (stereo not drawn) [[^3H]mazindol, [4′-^3H]Mazindol]
[6]
  Bmax: 457 ± 31 fmol/mg protein
  Kd: 0.0012 µM

## N=C(N)NCC(O)c1cccc(O)c1 (single isomer, unassigned; (-)) [GMO, (−)-N-[^11C]guanyl-meta-octopamine]
[1]
  Km: 4.43 ± 0.31 µM
[2]; [7]
  Ki: 20.3 ± 2.5 µM

## N=[11C](N)NCCc1cc(O)ccc1F [6F-MHPG, [^11C]6-fluoro-meta-hydroxyphenethylguanidine]
[1]; C6-hNET cells, comparator MHPG
  Km increase relative to MHPG: ~ 5 fold
  Vmax decrease relative to MHPG: ~ 50%
  Vmax/Km as percentage of the value for MHPG: ~ 12%
[1]
  Vmax: 4.06 ± 0.66 pmol/min/mg protein

## N=C(N)NCCc1cc(O)ccc1F [6F-MHPG, [^11C]6-fluoro-meta-hydroxyphenethylguanidine]
[1]
  Km: 2.86 ± 0.43 µM
[2]; [7]
  Ki: 17.7 ± 0.5 µM

## N=C(N)NCc1cccc(I)c1 [MIBG, [^131I]metaiodobenzylguanidine]
[4]; ref DeGrado et al. [15]
  Km: 0.052 µM

## N=C(N)NCCc1ccc(F)c(O)c1 [4F-MHPG, [^11C]4-fluoro-meta-hydroxyphenethylguanidine]
[1]; C6-hNET cells, comparator MHPG
  Km increase relative to MHPG: 5 fold
[1]
  Km: 2.57 ± 0.35 µM
  Vmax: 7.46 ± 0.64 pmol/min/mg protein
[2]; [7]
  Ki: 5.6 ± 0.5 µM

## NC(N)=NCc1cccc(Br)c1 [MBBG, [^76Br]-meta-bromobenzylguanidine]
[4]; ref Raffel et al. [16]
  Km: 0.11 ± 0.03 µM
